The values that follow come from ChEMBL document CHEMBL3804777, “Identification and Preclinical Pharmacology of BMS-986104: A Differentiated S1P1 Receptor Modulator in Clinical Trials” (ACS Med Chem Lett, 2016).

Activity calls are given as the source filed them. No cut-off for these calls is given here.

The nature of series [1]: Toxicity in human-inducible pluripotent stem cell-derived Cardiomyocyte assessed as reduction in cardiomyocyte beating at 0.1 nM after 2 hrs. To be noted: cardiac muscle cell, 0.0001 µM. Summed up: (§1)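 Cultured human iPSC-derived cardiomyocytes expressing S1P1 and S1P3, exposed to a range of concentrations of the phosphate; beating rate measured and the no-effect concentration determined.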

The test system of series [2] is Mus musculus. Put plainly: Reduction of blood lymphocyte level in BALB/c mouse administered through oral gavage after 24 hrs by hematology analysis. Particulars: for ED50: po. It counts as functional, organism-based.
Series [3] relates to Heart. In words: Toxicity in guinea pig heart assessed as third degree AV block at 1 nM after 10 mins by ECG analysis. It counts as tissue-based, Cavia porcellus. Particulars: 0.001 µM. The essentials: (§2)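 Isolated guinea pig hearts perfused with the phosphate at the stated concentrations; ventricular rate and atrioventricular conduction (third-degree AV block) monitored.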

The subject of series [4] is Heart. In words: Toxicity in guinea pig heart assessed as reduction in ventricular rate at 1 nM after 10 mins by ECG analysis. It counts as tissue-based, Cavia porcellus, Cardiac ventricle. Particulars: 0.001 µM. The essentials:
as §2

Series [5] addresses T1, Sphingosine 1-phosphate receptor 4 (Homo sapiens, UniProt O95977).
T1 sequence (O95977 whole entry): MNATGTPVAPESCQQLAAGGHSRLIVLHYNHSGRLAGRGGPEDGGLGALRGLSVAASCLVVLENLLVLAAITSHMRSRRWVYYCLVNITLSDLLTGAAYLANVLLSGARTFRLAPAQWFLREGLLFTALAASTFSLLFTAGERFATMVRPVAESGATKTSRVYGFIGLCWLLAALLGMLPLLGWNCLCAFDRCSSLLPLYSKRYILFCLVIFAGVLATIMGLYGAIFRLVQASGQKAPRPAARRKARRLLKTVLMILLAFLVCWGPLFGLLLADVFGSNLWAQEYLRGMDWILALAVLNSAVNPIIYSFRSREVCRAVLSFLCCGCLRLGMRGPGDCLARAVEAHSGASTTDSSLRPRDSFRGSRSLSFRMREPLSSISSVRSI
Put plainly: Agonist activity at human S1P4 receptor by GTPgammaS binding assay. Type of series: functional. Background: GTPγS resists hydrolysis and so accumulates on activated G proteins.

Series [6] can be described thus: Toxicity in human-inducible pluripotent stem cell-derived Cardiomyocyte assessed as reduction in cardiomyocyte beating at 1 nM after 2 hrs. Particulars: cardiac muscle cell, 0.001 µM. Also noted: scale not given: the % may be the effect or the level left. Summed up:
as §1

A short description of series [7]: Toxicity in human-inducible pluripotent stem cell-derived Cardiomyocyte assessed as reduction in cardiomyocyte beating after 2 hrs. Particulars: cardiac muscle cell. Summed up: as §1
Series [8] concerns Heart. Put plainly: Toxicity in guinea pig heart assessed as third degree AV block at 100 nM after 10 mins by ECG analysis. It counts as tissue-based, Cavia porcellus. Particulars: 0.1 µM. The essentials:
as §2

The target of series [9] is T2, Sphingosine 1-phosphate receptor 1 (Homo sapiens, UniProt P21453). Put plainly: Agonist activity at human S1P1 receptor expressed in CHO cells assessed as ERK phosphorylation after 7 mins by alphaLISA. Type of series: cell-based. On the technique in general: Alpha assays give light when donor and acceptor beads are brought close together.
T2 sequence (P21453 whole entry): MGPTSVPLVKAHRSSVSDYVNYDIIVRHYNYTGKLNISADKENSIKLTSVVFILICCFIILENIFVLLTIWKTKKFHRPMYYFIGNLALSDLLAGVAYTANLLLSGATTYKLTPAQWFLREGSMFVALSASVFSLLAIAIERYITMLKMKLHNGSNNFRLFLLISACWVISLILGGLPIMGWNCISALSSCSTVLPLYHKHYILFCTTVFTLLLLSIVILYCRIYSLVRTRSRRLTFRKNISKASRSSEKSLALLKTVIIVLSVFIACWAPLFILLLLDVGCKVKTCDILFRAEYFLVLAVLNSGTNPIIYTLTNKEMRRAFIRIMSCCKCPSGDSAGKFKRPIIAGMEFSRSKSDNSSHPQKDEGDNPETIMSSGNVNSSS
Series [10] deals with T2, Sphingosine 1-phosphate receptor 1. In words: Agonist activity at human S1P1 receptor expressed in CHO cells co-expressing GFP assessed as cellular internalization after 45 mins by Hoechst assay. Type of series: cell-based.
The subject of series [11] is Heart. In words: Toxicity in guinea pig heart assessed as reduction in ventricular rate at 1000 nM after 10 mins by ECG analysis. Type of series: tissue-based, Cavia porcellus, Cardiac ventricle. Particulars: 1 µM. Summed up: as §2
In series [12] the target is T3, Sphingosine 1-phosphate receptor 3 (Homo sapiens, UniProt Q99500). In words: Agonist activity at human S1P3 receptor by GTPgammaS binding assay. It counts as functional.
T3 sequence (Q99500 whole entry): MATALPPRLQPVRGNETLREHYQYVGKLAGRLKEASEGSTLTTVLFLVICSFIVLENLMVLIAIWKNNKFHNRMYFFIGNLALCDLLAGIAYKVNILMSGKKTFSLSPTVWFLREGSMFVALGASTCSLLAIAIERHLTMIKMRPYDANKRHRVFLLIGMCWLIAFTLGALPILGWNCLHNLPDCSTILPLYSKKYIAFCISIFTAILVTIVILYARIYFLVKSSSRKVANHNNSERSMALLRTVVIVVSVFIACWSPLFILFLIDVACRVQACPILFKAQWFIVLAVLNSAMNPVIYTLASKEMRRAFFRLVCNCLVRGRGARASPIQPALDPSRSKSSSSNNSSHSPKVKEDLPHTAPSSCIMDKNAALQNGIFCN
Series [13] concerns Heart. Put plainly: Toxicity in guinea pig heart assessed as reduction in ventricular rate at 100 nM after 10 mins by ECG analysis. Type of series: tissue-based, Cavia porcellus, Cardiac ventricle. Particulars: 0.1 µM. Summed up: as §2
In series [14] the target is Sphingosine 1-phosphate receptor 5 (Homo sapiens, UniProt Q9H228). Put plainly: Agonist activity at human S1P5 receptor by GTPgammaS binding assay. It counts as functional.
Sphingosine 1-phosphate receptor 5, sequence (Q9H228 whole entry): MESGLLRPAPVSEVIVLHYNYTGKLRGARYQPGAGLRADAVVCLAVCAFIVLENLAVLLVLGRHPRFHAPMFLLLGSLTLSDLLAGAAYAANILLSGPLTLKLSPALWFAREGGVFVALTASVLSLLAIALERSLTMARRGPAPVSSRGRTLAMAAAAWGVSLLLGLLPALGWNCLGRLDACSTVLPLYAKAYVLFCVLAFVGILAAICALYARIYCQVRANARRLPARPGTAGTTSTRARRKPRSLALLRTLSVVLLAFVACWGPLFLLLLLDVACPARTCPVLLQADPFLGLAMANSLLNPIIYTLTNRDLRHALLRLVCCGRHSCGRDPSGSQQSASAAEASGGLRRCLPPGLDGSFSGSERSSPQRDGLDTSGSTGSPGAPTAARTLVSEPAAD
Series [15] deals with T2, Sphingosine 1-phosphate receptor 1. In words: Agonist activity at human S1P1 receptor expressed in CHO cells assessed as cAMP accumulation after 30 mins by HTRF analysis. It counts as functional, cell-based.
In series [16] the target is T3, Sphingosine 1-phosphate receptor 3. In words: Antagonist activity at human S1P3 receptor by GTPgammaS binding assay. Type of series: functional.
Series [17] relates to Heart. Put plainly: Toxicity in guinea pig heart assessed as third degree AV block at 1000 nM after 10 mins by ECG analysis. It counts as tissue-based, Cavia porcellus. Particulars: 1 µM. The essentials:
as §2

Series [18] concerns Mus musculus. In words: Reduction of blood lymphocyte level in BALB/c mouse at 1 mg/kg administered through oral gavage after 24 hrs by hematology analysis. Also noted: scale not given: the % may be the effect or the level left. It counts as functional. The essentials: (§3)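 Mice given a single oral 1 mg/kg dose; circulating lymphocytes counted 24 h later as the pharmacodynamic marker.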

For series [19], the system named is Blood. In words: Drug metabolism in BALB/c mouse blood assessed as formation of phosphate ester metabolite at 10 mg/kg administered through oral gavage after 4 hrs by LC/MS/MS analysis. It counts as ADME, organism-based. To be noted: in vivo. Summed up: (§4)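 Mouse PK study: alcohol prodrug given orally at 10 mg/kg, and formation of the phosphate metabolite in blood measured.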

A short description of series [20]: Drug metabolism in BALB/c mouse whole blood assessed as whole blood phosphate area ratio at 10 uM after 4 hrs by LC/MS/MS analysis. It counts as ADME, tissue-based. Summed up: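 Mouse whole blood incubated with the amino-alcohol prodrug; phosphorylated product measured by LC/MS/MS after 4 h to give the relative extent of phosphate ester formation.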
Series [21] deals with Blood. In words: Drug metabolism in BALB/c mouse blood assessed as formation of phosphate ester metabolite at 10 mg/kg administered through oral gavage after 24 hrs by LC/MS/MS analysis. Type of series: ADME, organism-based. Particulars: in vivo. Summed up:
as §4

In series [22] the test system is Blood. Put plainly: Drug metabolism in BALB/c mouse blood assessed as formation of phosphate metabolite at 1 mg/kg administered through oral gavage after 24 hrs by LC/MS/MS analysis. Type of series: ADME, organism-based. Particulars: in vivo. The essentials: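 Single oral 1 mg/kg dose in mice; phosphate level in blood determined at 24 h postdose.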
The test system of series [23] is Mus musculus. In words: Reduction in blood lymphocyte level in BALB/c mouse at 1 mg/kg, po after 24 hrs by hematology analysis. It counts as functional, organism-based. Summed up: as §3

As for `CCCCCCCCc1ccc(CCC(N)(CO)COP(=O)(O)O)cc1` (stereo unspecified), the Activity result in [1] is on record as “Non-toxic”; in series [3], “Toxic”; in [4], 32 bpm; in series [6], 35%; in series [7], “Dose-dependent effect”. Further, the concentration giving a half-maximal response (EC50) (in general, the concentration needed to bring the measured effect to its halfway point) in [2] stood at 5.6 nM; in series [5] it was 0.09 nM. Also, the 50% effect level in series [2] (ED50) was put at a dose of 0.017 mg/kg.

`CCCCCC[C@@H]1CCc2cc([C@H]3CC[C@](N)(COP(=O)(O)O)C3)ccc2C1`: the Activity result in [8] was “Non-toxic”; in series [11] it was “Toxic”; in series [13], “Non-toxic”; in series [6], “Non-toxic”; in [17], “Toxic”. Also, the EC50 is 8.16 nM in series [9]; 0.114 nM in series [10]; 7.9 nM in series [2]; > 1000 nM in series [12]; 10.7 nM in series [14]; 0.006 nM in series [15]. In series [5], this compound came in with an EC50 of 10.5 nM. For the same compound, it took a dose of 0.12 mg/kg to reach the 50% effect level in series [2] (ED50). Further, the IC50 (in general, the concentration needed to halve the response being measured) in series [16] is > 1000 nM.

For `CCCCCCC1CCc2cc(C3CCC(N)(CO)C3)ccc2C1` (stereo in doubt; 3a), the Activity in series [18] came out at 12%. In addition, the Drug metabolism in [19] is < 9.8 nM; in series [21], 14 nM. Further, the Ratio in series [20] amounted to 0.07.

Turning to `CCCCCCC1CCc2cc(C3CCC(N)(CO)C3)ccc2C1` (stereo in doubt; 3b) [listing 1 of 2 here], the Activity in [18] is reported as 90%. Further, the Drug metabolism in series [19] was found to be 67 nM; in series [22], 47 nM; in series [21], 475 nM. In series [20], the Ratio is reported as 1.6.

As to `CCCCCCC1CCc2cc(C3CCC(N)(CO)C3)ccc2C1` (stereo in doubt; 3b) [listing 2 of 2 here], in series [23], the result was Active.

In the case of `CCCCCCC1CCc2cc(C3CCC(N)(CO)C3)ccc2C1` (stereo in doubt; 3c), the Activity in series [18] is 18%. Moreover, the values for the Drug metabolism in series [19] and in series [21] were 12 nM and 46 nM, respectively. Further, the Ratio in series [20] is reported as 0.14.
